According to ChEMBL document CHEMBL1287760, “Optimization of purine-nitrile TbcatB inhibitors for use in vivo and evaluation of efficacy in murine models” (Bioorg Med Chem, 2010):
≈ marks a conversion by molar mass, not a printed value. Calls of active or inactive are those of the source. The rule behind the calls is not given here.

Legend:
[1] = Aqueous solubility of compound in deionized water; format: physicochemical
Outline: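 Aqueous solubility measured in deionized water.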

[2] = Half life in CD1 mouse plasma by UPLC-MS analysis; format: ADME, cell-free
Outline: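 Half-life in mouse plasma measured at 37 °C.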

[3] = test system: Trypanosoma brucei; experiment: Antitrypanosomal activity against Trypanosoma brucei after 48 hrs; format: functional, organism-based
[4] = Therapeutic index, ratio of EC50 for human cells to EC50 for Trypanosoma brucei; conditions: human cells versus Trypanosoma brucei, read-out: Ratio EC50
Outline: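 Index = EC50 against the most sensitive mammalian line (HEK 293, Hep G2, BJ, Raji) divided by EC50 against T.b. brucei.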

[5] = Toxicity in human erythrocyte assessed as hemolysis at 10 uM after 5 hrs; format: cell-based; conditions: erythrocytes, read-out: Activity
Outline: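 Human erythrocytes washed three times after spinning whole blood at 1000g for 5 min. Test compound at 10 µM final, 2% hematocrit. PBS negative control; 0.4% saponin dilution series as standard. After centrifugation, supernatant absorbance read at 414 nm and % hemolysis taken from the calibration curve. Triplicate.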

[6] = Half life in CD1 mouse liver microsomes by UPLC-MS analysis; format: ADME, Microsome; conditions: for half-life: CD1, mouse, liver microsomes
Outline: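 CD-1 female mouse liver microsomes in 0.1 M potassium phosphate pH 7.4 with EDTA and NADPH-regenerating solutions, 37 °C, shaken. Samples at 0, 0.5, 1 and 2 h quenched with cold acetonitrile containing caffeine internal standard. UPLC–MS (SIR) read-out. Log peak-area ratio versus time gives slope; k = −2.303 × slope, t1/2 = 0.693/k.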

[7] = Permeability of the compound assessed as ratio of compound in acceptor chamber to amount of compound in donor chamber at pH 3 by PAMPA assay; format: ADME
[8] = test system: Mus musculus; experiment: Stability of the compound in po dosed mouse blood; format: ADME, organism-based; conditions: in vivo
Outline: (§1)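 Oral gavage of compound suspensions to female Balb/c mice; blood sampled retro-orbitally at 1, 2 and 4 h (one sample per mouse) and by cardiac puncture at 48 h. Parent compound and metabolites measured by UPLC–MS; metabolite identity assigned by MS/MS against a synthesized standard.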

[9] = Permeability of the compound assessed as ratio of compound in acceptor chamber to amount of compound in donor chamber at pH 7.4 by PAMPA assay; format: ADME
[10] = test system: Mus musculus; experiment: Toxicity in mouse assessed as decreased movement at 2 to 8 mg/kg, iv measured after 30 seconds; format: organism-based; set-up: dose 2-8 mg/kg, route intravenous; conditions: in vivo, 0.5 min
Outline: (§2)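 Female Balb/c mice dosed by lateral tail-vein injection of solubilized compound at 2, 4 and 8 mg/kg (0.4–1.6 mg/ml solutions, 0.1 ml per 20 g). Observed by a modified Irwin functional observational battery (gait, alertness, respiration, piloerection, vasodilation, vocalization).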

[11] = Long term solid state stability of the compound at simulated tropical condition after 30 days; format: physicochemical; conditions: 720 h
[12] = Drug level in mouse brain at 200 mg/kg, po after 24 hrs; conditions: read-out: Drug uptake
[13] = test system: Trypanosoma brucei; experiment: Antitrypanosomal activity against Trypanosoma brucei 221 infected in BALB/c mouse assessed as decrease of parasitemia at 200 mg/kg, po qd for 5 days measured on day 4; format: functional, organism-based; set-up: dose 200 mg/kg
Outline: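 Female Balb/C mice (10–12 weeks) infected ip on day 0 with ~800 T.b. brucei strain 221 (0.1 ml of 8 × 10³ parasites/ml in unsupplemented HMI-9; parasites grown to 10⁷/ml in supplemented HMI-9). Randomized to oral gavage of 200 mg/kg suspension or vehicle (20% ethanol/40% propylene glycol/10% PEG 400/30% PBS pH 7.4) on days 0–4. Parasitemia counted by hemocytometer in saphenous blood every third day from day 4.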

[14] = Cmax in mouse plasma at 200 mg/kg, po; format: ADME, organism-based; set-up: dose 200 mg/kg, route oral
Outline: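 Female Balb/c mice given oral gavage suspensions (20% ethanol/40% propylene glycol/10% PEG 400/30% PBS pH 7.4), 0.1 ml per 20 g, at 50–1000 mg/kg. Retro-orbital blood (0.1 ml, EDTA) taken from a different mouse at 1, 2, 4 h, some also at 8, 12, 24 h, plus a 48 h cardiac bleed. Plasma precipitated with 3 parts cold acetonitrile; concentration by UV/HPLC.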

[15] = test system: Trypanosoma brucei; experiment: Antitrypanosomal activity against Trypanosoma brucei 221 infected in BALB/c mouse assessed as increase of mouse survival days at 200 mg/kg, po qd for 5 days relative to control; format: functional
Outline: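 Female Balb/C mice (10–12 weeks) infected on day 0 by IP injection of ~800 T.b. brucei 221 parasites (cultured in HMI-9 with 10% FBS and 10% Serum Plus, diluted to 8 × 10³ parasites/ml, 0.1 ml). Oral gavage of 200 mg/kg on days 0–4 in 20% ethanol/40% propylene glycol/10% PEG 400/30% PBS pH 7.4; vehicle controls. Mice were randomly assigned to groups. Parasitemia was counted by hemocytometer every third day from day 4. Survival days were recorded.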

[16] = Cmax in mouse brain at 200 mg/kg, po
[17] = Cmax in mouse plasma at 200 mg/kg, ip; format: ADME, organism-based; set-up: dose 200 mg/kg, route intraperitoneal
[18] = Toxicity in po dosed mouse assessed as maximum tolerated dosage; format: organism-based; conditions: in vivo
Outline: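 Female balb/c mice, 10–12 weeks, housed individually. Oral gavage in a four-stage escalation: vehicle, then 50, 100 and 200 mg/kg. Some groups went on to 400 and 1000 mg/kg. Dose volume 0.1 ml per 20 g. Twelve mice per compound. A modified Irwin FOB was run for 15 min after each dose and at 1–48 h (gait, alertness, respiration, piloerection, vasodilation, vocalization). Necropsy, CBC and serum chemistry were done at 48 h.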

[19] = test system: Mus musculus; experiment: Toxicity in mouse assessed as transient darkening of the eyes at 2 to 8 mg/kg, iv measured after 30 seconds; format: organism-based; set-up: dose 2-8 mg/kg, route intravenous; conditions: in vivo, 0.5 min; outline: as §2
[20] = test system: Trypanosoma brucei rhodesiense; experiment: Antitrypanosomal activity against Trypanosoma brucei rhodesiense STIB900 infected in NMRI mouse assessed as increase of mouse survival time at 50 to 200 mg/kg, po qd
[21] = test system: Trypanosoma brucei; experiment: Antitrypanosomal activity against Trypanosoma brucei 221 infected in BALB/c mouse assessed as decrease of parasitemia at 200 mg/kg, po qd for 5 days measured on day 6; format: functional, organism-based; set-up: dose 200 mg/kg
[22] = test system: Mus musculus; experiment: Toxicity in mouse assessed as decreased movement at 2 to 8 mg/kg, iv measured immediately after dosing; format: organism-based; set-up: dose 2-8 mg/kg, route intravenous; conditions: in vivo; outline: as §2
[23] = test system: Mus musculus; experiment: Toxicity in mouse assessed as transient darkening of the eyes at 2 to 8 mg/kg, iv measured immediately after dosing; format: organism-based; set-up: dose 2-8 mg/kg, route intravenous; conditions: in vivo; outline: as §2
[24] = Ratio of plasma concentration mouse at 200 mg/kg, po to EC50 for Trypanosoma brucei; format: ADME, organism-based; set-up: dose 200 mg/kg, route oral; conditions: in vivo
[25] = Cmax in mouse plasma at 50 to 1000 mg/kg, po after 1 to 4 hrs
[26] = test system: Mus musculus; experiment: Toxicity in mouse at 200 mg/kg, po qd for 10 days; format: organism-based; set-up: dose 200 mg/kg, route oral; conditions: in vivo, 240 h
Outline: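 Five female Balb/c mice given 200 mg/kg daily by oral gavage for 10 days and monitored to day 30. One mouse sent for CBC, serum chemistry and necropsy on day 10 and another on day 30. Functional observational battery used.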

[27] = Ratio of plasma concentration mouse at 200 mg/kg, po to EC90 for Trypanosoma brucei; format: ADME, organism-based; set-up: dose 200 mg/kg, route oral; conditions: in vivo
[28] = Ratio of drug level in brain to plasma in mouse at 200 mg/kg, po after 24 hrs
[29] = Inhibition of Trypanosoma brucei cathepsin B expressed in Pichia pastoris
[30] = test system: HepG2; experiment: Cytotoxicity against human HepG2 cells after 72 hrs by alamar blue assay; format: cell-based; conditions: hepg2, 72 h
[31] = Chemical stability in phosphate buffered saline at pH 3 after 14 days; format: physicochemical; conditions: buffer, pH 3, 336 h
Outline: (§3)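 Stability in PBS (pH 3, 5 and 7.4) followed over 14 days for non-metabolic degradation.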

[32] = test system: Raji; experiment: Cytotoxicity against human Raji cells after 72 hrs by alamar blue assay; format: cell-based
[33] = Chemical stability in phosphate buffered saline at pH 7.4 after 14 days; format: physicochemical; conditions: buffer, pH 7.4, 336 h; outline: as §3
[34] = Chemical stability in dimethyl sulfoxide at pH 7.4 after 14 days; format: physicochemical; conditions: buffer, pH 7.4, 336 h
Outline: (§4)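 DMSO stability followed over 14 days for non-metabolic degradation.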

[35] = Chemical stability in dimethyl sulfoxide at pH 3 after 14 days; format: physicochemical; conditions: buffer, pH 3, 336 h; outline: as §4
[36] = test system: BJ; experiment: Cytotoxicity against human BJ cells after 72 hrs by alamar blue assay; format: cell-based
[37] = Chemical stability in dimethyl sulfoxide at pH 5 after 14 days; format: physicochemical; conditions: buffer, pH 5, 336 h; outline: as §4
[38] = Chemical stability in phosphate buffered saline at pH 5 after 14 days; format: physicochemical; conditions: buffer, pH 5, 336 h; outline: as §3
[39] = test system: Mus musculus; experiment: Stability of the compound in po dosed mouse blood assessed as 3-(2-cyano-6-(3,4-dichlorobenzylamino)-9H-purin-9-yl)propanoic acid level after 1 hr; format: ADME, organism-based; conditions: in vivo; outline: as §1
[40] = test system: HEK293; experiment: Cytotoxicity against human HEK293 cells after 72 hrs by alamar blue assay; format: cell-based; conditions: hek293, 72 h
[41] = test system: Mus musculus; experiment: Stability of the compound in po dosed mouse blood assessed as 3-(2-cyano-6-(3,4-dichlorobenzylamino)-9H-purin-9-yl)propanoic acid level after 4 hrs; format: ADME, organism-based; conditions: in vivo; outline: as §1
[42] = test system: Mus musculus; experiment: Stability of the compound in po dosed mouse blood assessed as 3-(2-cyano-6-(3,4-dichlorobenzylamino)-9H-purin-9-yl)propanoic acid level; format: ADME, organism-based; conditions: in vivo; outline: as §1
[43] = Permeability of the compound assessed as ratio of compound in acceptor chamber to amount of compound in donor chamber at pH 5 by PAMPA assay; format: ADME

Row | solubility [1] [µM] | half-life [2] [h] | EC50 [3] [µM] | half-life [6] [h] | Ratio [7] | Stability [8] | Ratio [9] | Stability [31] | Stability [33] | Stability [34] | Stability [35] | Stability [37] | Stability [38] | Compound | selectivity ratio [4] | hemolysis at 5 h, 10 µM [5] [%] | Activity [30] | Activity [32] | Activity [36] | Activity [40] | further results
1 | 0.7 (≈ 0.263 µg/mL) | 247 | 0.5 | 0.74 |  |  |  |  |  |  |  |  |  | CCCCn1cnc2c(NCc3ccc(Cl)c(Cl)c3)nc(C#N)nc21 | > 20 | 0.9 |  |  |  |  | 
2 | 10.4 (≈ 3.92 µg/mL) | 5.1 | 1.4 | 0.6 | 1500 |  | 1300 | Stable | Stable | Stable | Stable | Stable | Stable | N#Cc1nc(NCc2ccc(Cl)c(Cl)c2)c2ncn(CCCO)c2n1 | > 20 | 0.7 | Non-toxic | Non-toxic | Non-toxic | Non-toxic | Stability [39]: Unstable; Stability [41]: Unstable; Stability [42]: > 50 µM; Ratio [43]: 960

The remaining lines, values behind:

Row | Compound | solubility [1] [µM] | half-life [2] [h] | EC50 [3] [µM] | half-life [6] [h] | Ratio [7] | Stability [8] | Ratio [9] | Stability [31] | Stability [33] | Stability [34] | Stability [35] | Stability [37] | Stability [38] | selectivity ratio [4] | hemolysis at 5 h, 10 µM [5] [%] | Activity [30] | Activity [32] | Activity [36] | Activity [40] | further results
3 | COCCCn1cnc2c(NCc3ccc(Cl)c(Cl)c3)nc(C#N)nc21 | 4.2 (≈ 1.64 µg/mL) | 40.9 | 2.4 | 0.53 | 1800 | Unstable | 1770 |  |  |  |  |  |  | > 10 | 0.7 |  |  |  |  | 
4 | N#Cc1nc(NCc2ccc(Cl)c(Cl)c2)c2ncn(CCCC(F)(F)F)c2n1 | 0.3 (≈ 0.129 µg/mL) | 177 | 0.53 |  |  |  |  |  |  |  |  |  |  | > 20 | 0.4 |  |  |  |  | Activity [10]: Non-toxic; Stability [11]: Stable; concentration at 24 h [12]: 20 µM; Activity [13]: inactive; Tmax [14]: 24 h; Survival [15]: 9.6 days; Tmax [16]: 4 h; Tmax [17]: 4 h; MTD [18]: 1000 mg/kg; Activity [19]: Non-toxic; Activity [20]: inactive; Activity [21]: inactive; Activity [22]: Non-toxic; Activity [23]: Non-toxic; Ratio [24]: 20; Cmax [25]: 6 µM; t1/2 ([6]; mouse, microsomes): Stable; Activity [26]: Non-toxic; Ratio [27]: 10; Kp at 24 h [28]: 2
5 | N#Cc1nc(NCc2ccc(Cl)c(Cl)c2)c2ncn(CCC(=O)O)c2n1 |  |  | > 25 |  |  |  |  |  |  |  |  |  |  |  |  |  |  |  |  | IC50 [29]: 2.6 µM
6 | Cc1cccc(C)c1-c1cccc(CNc2nc(C#N)nc3c2ncn3CCCO)c1 | 1 (≈ 0.412 µg/mL) | 25.7 | 0.27 | 0.43 |  | Unstable |  | Stable | Stable | Stable | Stable | Stable | Stable | > 20 | 1.1 | Non-toxic | Non-toxic | Non-toxic | Non-toxic | 
